Measured values as given in ChEMBL document CHEMBL1121378, “Lipophilic and hydrophilic esters of 4-acetyl-2-(2-hydroxyethyl)-5,6-bis(4-chlorophenyl)-2H-pyridazin-3-one as antihypertensive agents” (1980).

Experiments:
[1] = test system: Rattus norvegicus; assay: Antihypertensive activity in spontaneously hypertensive rats was measured as average blood pressure at 30 mg/kg, p.o. after 4 hours of postdose-1; format: functional; conditions: route oral
How it was run: (§1)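 SHR model with two successive doses, designated dose 1 and dose 2. Group-average blood pressure in mmHg was recorded before dosing and at 4 h and 24 h after each dose. The route is oral unless marked intra-arterial or subcutaneous. A table footnote marks doses that gave no significant lowering at 4 or 24 h postdose.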

[2] = test system: Rattus norvegicus; assay: Antihypertensive activity in spontaneously hypertensive rats was measured as average blood pressure at 30 mg/kg, p.o. after 4 hours of postdose-2; format: functional; conditions: route oral; how it was run: as §1
[3] = test system: Rattus norvegicus; assay: Antihypertensive activity in spontaneously hypertensive rats was measured as average blood pressure at 30 mg/kg, p.o. after 24 hours of postdose-1; format: functional; conditions: route oral; how it was run: as §1
[4] = test system: Rattus norvegicus; assay: Antihypertensive activity in spontaneously hypertensive rats was measured as average blood pressure at 30 mg/kg, po before predose; format: functional; how it was run: as §1
[5] = test system: Rattus norvegicus; assay: Antihypertensive activity in spontaneously hypertensive rats was measured as average blood pressure at 30 mg/kg, po after 24 hours of postdose-2; format: functional; how it was run: as §1
[6] = test system: Rattus norvegicus; assay: Antihypertensive activity in spontaneously hypertensive rats was measured as average blood pressure at 100 mg/kg, p.o. before predose; format: functional; conditions: route oral; how it was run: as §1
[7] = test system: Rattus norvegicus; assay: Antihypertensive activity in spontaneously hypertensive rats was measured as average blood pressure at 100 mg/kg, p.o. after 24 hours of postdose-2; format: functional; conditions: route oral; how it was run: as §1
[8] = test system: Rattus norvegicus; assay: Antihypertensive activity in spontaneously hypertensive rats was measured as average blood pressure at 100 mg/kg, p.o. after 4 hours of postdose-2; format: functional; conditions: route oral; how it was run: as §1
[9] = test system: Rattus norvegicus; assay: Antihypertensive activity in spontaneously hypertensive rats was measured as average blood pressure at 100 mg/kg, p.o. after 4 hours of postdose-1; format: functional; conditions: route oral; how it was run: as §1
[10] = test system: Rattus norvegicus; assay: Antihypertensive activity in spontaneously hypertensive rats was measured as average blood pressure at 100 mg/kg, p.o. after 24 hours of postdose-1; format: functional; conditions: route oral; how it was run: as §1
[11] = test system: Rattus norvegicus; assay: Antihypertensive activity in spontaneously hypertensive rats was measured as average blood pressure at 15 mg/kg, ia after 4 hours of postdose-2; format: functional; conditions: route intra-arterial; how it was run: as §1
[12] = test system: Rattus norvegicus; assay: Antihypertensive activity in spontaneously hypertensive rats was measured as average blood pressure at 15 mg/kg, ia before predose intra arterial.; format: functional, Artery; how it was run: as §1
[13] = test system: Rattus norvegicus; assay: Antihypertensive activity in spontaneously hypertensive rats was measured as average blood pressure at 15 mg/kg, ia after 4 hours of postdose-1; format: functional; conditions: route intra-arterial; how it was run: as §1
[14] = test system: Rattus norvegicus; assay: Antihypertensive activity in spontaneously hypertensive rats was measured as average blood pressure at 15 mg/kg, sc after 4 hours of postdose-2; format: functional; conditions: route subcutaneous; how it was run: as §1
[15] = test system: Rattus norvegicus; assay: Antihypertensive activity in spontaneously hypertensive rats was measured as average blood pressure at 15 mg/kg, ia after 24 hours of postdose-1; format: functional; conditions: route intra-arterial; how it was run: as §1
[16] = test system: Rattus norvegicus; assay: Antihypertensive activity in spontaneously hypertensive rats was measured as average blood pressure at 15 mg/kg, sc before predose subcutaneous; format: functional; how it was run: as §1
[17] = test system: Rattus norvegicus; assay: Antihypertensive activity in spontaneously hypertensive rats was measured as average blood pressure at 15 mg/kg, sc after 24 hours of postdose-1; format: functional; conditions: route subcutaneous; how it was run: as §1
[18] = test system: Rattus norvegicus; assay: Antihypertensive activity in spontaneously hypertensive rats was measured as average blood pressure at 15 mg/kg, sc after 24 hours of postdose-2; format: functional; conditions: route subcutaneous; how it was run: as §1
[19] = test system: Rattus norvegicus; assay: Antihypertensive activity in spontaneously hypertensive rats was measured as average blood pressure at 15 mg/kg, sc after 4 hours of postdose-1; format: functional; conditions: route subcutaneous; how it was run: as §1
[20] = test system: Rattus norvegicus; assay: Antihypertensive activity in spontaneously hypertensive rats was measured as average blood pressure at 17 mg/kg, p.o. after 4 hours of postdose-1; format: functional; conditions: route oral; how it was run: as §1
[21] = test system: Rattus norvegicus; assay: Antihypertensive activity in spontaneously hypertensive rats was measured as average blood pressure at 50 mg/kg, p.o. after 4 hours of postdose-1; format: functional; conditions: route oral
How it was run: (§2)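 Spontaneously hypertensive rats dosed orally twice. Average blood pressure (mmHg) recorded before dosing and at 4 h and 24 h after the first dose and after the second dose. Postdose values checked for significant lowering against predose.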

[22] = test system: Rattus norvegicus; assay: Antihypertensive activity in spontaneously hypertensive rats was measured as average blood pressure at 17 mg/kg, p.o. before predose; format: functional; conditions: route oral; how it was run: as §1
[23] = test system: Rattus norvegicus; assay: Antihypertensive activity in spontaneously hypertensive rats was measured as average blood pressure at 50 mg/kg, p.o. before predose; format: functional; conditions: route oral; how it was run: as §2
[24] = test system: Rattus norvegicus; assay: Antihypertensive activity in spontaneously hypertensive rats was measured as average blood pressure at 17 mg/kg, p.o. after 4 hours of postdose-2; format: functional; conditions: route oral; how it was run: as §1
[25] = test system: Rattus norvegicus; assay: Antihypertensive activity in spontaneously hypertensive rats was measured as average blood pressure at 17 mg/kg, p.o. after 24 hours of postdose-1; format: functional; conditions: route oral; how it was run: as §1
[26] = test system: Rattus norvegicus; assay: Antihypertensive activity in spontaneously hypertensive rats was measured as average blood pressure at 50 mg/kg, p.o. after 24 hours of postdose-1; format: functional; conditions: route oral; how it was run: as §2
[27] = test system: Rattus norvegicus; assay: Antihypertensive activity in spontaneously hypertensive rats was measured as average blood pressure at 17 mg/kg, p.o. after 24 hours of postdose-2; format: functional; conditions: route oral; how it was run: as §1
[28] = test system: Rattus norvegicus; assay: Antihypertensive activity in spontaneously hypertensive rats was measured as average blood pressure at 100 mg/kg, p.o. after 24 hours of postdose-1; No significant lowering of blood pressure; format: functional, organism-based; design: dose 100 mg/kg; how it was run: as §1
[29] = test system: Rattus norvegicus; assay: Antihypertensive activity in spontaneously hypertensive rats was measured as average blood pressure at 100 mg/kg, po after 4 hours of postdose-1; No significant lowering of blood pressure; format: functional, organism-based; design: dose 100 mg/kg; how it was run: as §1
[30] = test system: Rattus norvegicus; assay: Antihypertensive activity in spontaneously hypertensive rats was measured as average blood pressure at 15 mg/kg, po after 24 hours of postdose-1; No significant lowering of blood pressure; format: functional, organism-based; design: dose 15 mg/kg; how it was run: as §1
[31] = test system: Rattus norvegicus; assay: Antihypertensive activity in spontaneously hypertensive rats was measured as average blood pressure at 15 mg/kg, p.o. after 4 hours of postdose-1; No significant lowering of blood pressure; format: functional, organism-based; design: dose 15 mg/kg; how it was run: as §1
[32] = test system: Rattus norvegicus; assay: Antihypertensive activity in spontaneously hypertensive rats was measured as average blood pressure at 14 mg/kg, p.o. after 4 hours of postdose-1; No significant lowering of blood pressure; format: functional, organism-based; design: dose 14 mg/kg; how it was run: as §1
[33] = test system: Rattus norvegicus; assay: Antihypertensive activity in spontaneously hypertensive rats was measured as average blood pressure at 14 mg/kg, p.o. after 24 hours of postdose-1; No significant lowering of blood pressure; format: functional, organism-based; design: dose 14 mg/kg; how it was run: as §1
[34] = test system: Rattus norvegicus; assay: Antihypertensive activity in spontaneously hypertensive rats was measured as average blood pressure at 50 mg/kg, po after 4 hours of postdose-2; format: functional; how it was run: as §2
[35] = test system: Rattus norvegicus; assay: Antihypertensive activity in spontaneously hypertensive rats was measured as average blood pressure at 50 mg/kg, p.o. after 24 hours of postdose-2; format: functional; conditions: route oral; how it was run: as §2

## CCCCCCCCCCCCCCCCCC(=O)OCCn1nc(-c2ccc(Cl)cc2)c(-c2ccc(Cl)cc2)c(C(C)=O)c1=O
[1]
  BP: 168 mmHg
[2]
  BP: 142 mmHg
[3]
  BP: 162 mmHg
[4]
  BP: 181 mmHg
[5]
  BP: 137 mmHg

## CC(=O)c1c(-c2ccc(Cl)cc2)c(-c2ccc(Cl)cc2)nn(CCO)c1=O
[1]
  BP: 200 mmHg
[2]
  BP: 164 mmHg
[3]
  BP: 192 mmHg
[6]
  BP: 218 mmHg
[4]
  BP: 213 mmHg
[7]
  BP: 193 mmHg
[8]
  BP: 174 mmHg
[9]
  BP: 173 mmHg
[5]
  BP: 206 mmHg
[10]
  BP: 185 mmHg

## CC(=O)c1c(-c2ccc(Cl)cc2)c(-c2ccc(Cl)cc2)nn(CCOC(=O)C(N)CCCCN)c1=O.Cl.Cl (configuration not stated)
[11]
  BP: 171 mmHg
[12]
  BP: 199 mmHg
[13]
  BP: 183 mmHg
[14]
  BP: 166 mmHg
[15]
  BP: 159 mmHg
[16]
  BP: 181 mmHg
[17]
  BP: 171 mmHg
[18]
  BP: 185 mmHg
[19]
  BP: 169 mmHg

## Br.Br.CC(=O)c1c(-c2ccc(Cl)cc2)c(-c2ccc(Cl)cc2)nn(CCOC(=O)C(N)CCCCN)c1=O (configuration not stated)
[20]
  BP: 165 mmHg
[21]
  BP: 179 mmHg
[22]
  BP: 189 mmHg
[23]
  BP: 231 mmHg
[24]
  BP: 143 mmHg
[25]
  BP: 162 mmHg
[26]
  BP: 173 mmHg
[27]
  BP: 175 mmHg

## CC(=O)c1c(-c2ccc(Cl)cc2)c(-c2ccc(Cl)cc2)nn(CCOC(=O)CCNC(=O)OCc2ccccc2)c1=O
[28]
  BP: Not significant
[29]
  BP: Not significant

## CC(=O)c1c(-c2ccc(Cl)cc2)c(-c2ccc(Cl)cc2)nn(CCOC(=O)CNC(=O)OCc2ccccc2)c1=O
[28]
  BP: Not significant
[29]
  BP: Not significant

## CSCCC(N)C(=O)OCCn1nc(-c2ccc(Cl)cc2)c(-c2ccc(Cl)cc2)c(C(C)=O)c1=O (configuration not stated)
[30]
  BP: Not significant
[31]
  BP: Not significant

## CC(=O)c1c(-c2ccc(Cl)cc2)c(-c2ccc(Cl)cc2)nn(CCOC(=O)C(Cc2ccccc2)NC(=O)OCc2ccccc2)c1=O (configuration not stated)
[28]
  BP: Not significant
[29]
  BP: Not significant

## CC(=O)c1c(-c2ccc(Cl)cc2)c(-c2ccc(Cl)cc2)nn(CCOC(=O)C(N)C(C)C)c1=O (configuration not stated)
[32]
  BP: Not significant
[33]
  BP: Not significant

## N=C(N)NCCN1CCCCCCC1 [GUANETHIDINE]
[34]
  BP: 138 mmHg
[21]
  BP: 154 mmHg
[35]
  BP: 186 mmHg
[23]
  BP: 187 mmHg
[26]
  BP: 166 mmHg
